Test results published in ChEMBL document CHEMBL2086252, “Syntheses and evaluation of anticonvulsant activity of novel branched alkyl carbamates” (J Med Chem, 2012).
Active and inactive are the calls of the source. No cut-off for these calls is given here.

Legend:
[1] = tested on: Mus musculus; experiment: Neurotoxicity in albino CF1 mouse assessed as minimal motor impairment at 100 mg/kg, ip after 4 hrs by rotarod test; assay type: toxicity, organism-based; set-up: dose 100 mg/kg, route intraperitoneal; conditions: in vivo
Summary of the method: (§1)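 Mice dosed ip at 30, 100 or 300 mg/kg, then tested 0.5 h and 4 h after administration in the MES or scMet test. Protection was recorded as animals protected over animals tested. Neurotoxicity was recorded as motor impairment or sedation, as animals affected over animals tested.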

[2] = tested on: Rattus norvegicus; experiment: Neurotoxicity in pilocarpine-induced status epilepticus Sprague-Dawley albino rat model assessed as minimal motor impairment at 30 mg/kg, ip after 0.5 hrs by rotarod test; assay type: toxicity, organism-based; set-up: dose 30 mg/kg, route intraperitoneal; conditions: in vivo
Summary of the method: (§2)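 Rat pilocarpine status epilepticus model: test carbamate given at 0 or 30 min after the first observed Racine stage 3 motor seizure, which marks SE onset. Neurotoxicity was scored within the same model.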

[3] = tested on: Rattus norvegicus; experiment: Neurotoxicity in pilocarpine-induced status epilepticus Sprague-Dawley albino rat model assessed as minimal motor impairment at 100 mg/kg, ip after 1 hr by rotarod test; assay type: toxicity, organism-based; set-up: dose 100 mg/kg, route intraperitoneal; conditions: in vivo
[4] = tested on: Mus musculus; experiment: Anticonvulsant activity in albino CF1 mouse assessed as protection against subcutaneous metrazol-induced seizures at 100 mg/kg, ip after 4 hrs; assay type: functional, organism-based; set-up: dose 100 mg/kg; summary of the method: as §1
[5] = tested on: Mus musculus; experiment: Anticonvulsant activity in albino CF1 mouse assessed as protection against subcutaneous metrazol-induced seizures at 300 mg/kg, ip after 4 hrs; assay type: functional, organism-based; set-up: dose 300 mg/kg; summary of the method: as §1
[6] = tested on: Rattus norvegicus; experiment: Anticonvulsant activity in Sprague-Dawley albino rat assessed as protection against maximal electroshock-induced seizures at 30 mg/kg, po after 1 hr; assay type: functional, organism-based; set-up: dose 30 mg/kg
Summary of the method: (§3)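 Rats dosed orally. Anti-MES protection was scored as animals protected over animals tested at each time after dosing. Neurotoxicity was scored as motor impairment or sedation, as animals affected over animals tested.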

[7] = tested on: Rattus norvegicus; experiment: Neurotoxicity in pilocarpine-induced status epilepticus Sprague-Dawley albino rat model assessed as minimal motor impairment at 30 mg/kg, ip after 4 hrs by rotarod test; assay type: toxicity, organism-based; set-up: dose 30 mg/kg, route intraperitoneal; conditions: in vivo; summary of the method: as §2
[8] = tested on: Rattus norvegicus; experiment: Anticonvulsant activity in Sprague-Dawley albino rat assessed as protection against maximal electroshock-induced seizures at 30 mg/kg, po after 30 mins; assay type: functional, organism-based; set-up: dose 30 mg/kg; summary of the method: as §3
[9] = tested on: Mus musculus; experiment: Anticonvulsant activity in albino CF1 mouse assessed as protection against subcutaneous metrazol-induced seizures at 100 mg/kg, ip after 0.5 hrs; assay type: functional, organism-based; set-up: dose 100 mg/kg; summary of the method: as §1
[10] = tested on: Mus musculus; experiment: Anticonvulsant activity in albino CF1 mouse assessed as protection against subcutaneous metrazol-induced seizures at 30 mg/kg, ip after 4 hrs; assay type: functional, organism-based; set-up: dose 30 mg/kg; summary of the method: as §1
[11] = tested on: Rattus norvegicus; experiment: Anticonvulsant activity in Sprague-Dawley albino rat assessed as protection against maximal electroshock-induced seizures at 30 mg/kg, po after 2 hrs; assay type: functional, organism-based; set-up: dose 30 mg/kg; summary of the method: as §3
[12] = tested on: Mus musculus; experiment: Anticonvulsant activity in albino CF1 mouse assessed as protection against subcutaneous metrazol-induced seizures at 30 mg/kg, ip after 0.5 hrs; assay type: functional, organism-based; set-up: dose 30 mg/kg; summary of the method: as §1
[13] = tested on: Mus musculus; experiment: Anticonvulsant activity in albino CF1 mouse assessed as protection against maximal electroshock-induced seizures at 30 mg/kg, ip after 0.5 hrs; assay type: functional, organism-based; set-up: dose 30 mg/kg; summary of the method: as §1
[14] = tested on: Rattus norvegicus; experiment: Neurotoxicity in pilocarpine-induced status epilepticus Sprague-Dawley albino rat model assessed as minimal motor impairment at 30 mg/kg, ip after 0.25 hr by rotarod test; assay type: toxicity, organism-based; set-up: dose 30 mg/kg, route intraperitoneal; conditions: in vivo; summary of the method: as §2
[15] = tested on: Rattus norvegicus; experiment: Anticonvulsant activity in Sprague-Dawley albino rat assessed as protection against pilocarpine-induced status epilepticus at 65 mg/kg, ip; assay type: functional, organism-based; set-up: dose 65 mg/kg
Summary of the method: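 Pilocarpine status epilepticus model in rats. Number and severity of convulsive seizures were observed behaviourally.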

[16] = tested on: Rattus norvegicus; experiment: Neurotoxicity in pilocarpine-induced status epilepticus Sprague-Dawley albino rat model assessed as minimal motor impairment at 300 mg/kg, ip after 0.25 hr by rotarod test; assay type: toxicity, organism-based; set-up: dose 300 mg/kg, route intraperitoneal; conditions: in vivo; summary of the method: as §2
[17] = tested on: Rattus norvegicus; experiment: Anticonvulsant activity in Sprague-Dawley albino rat assessed as protection against maximal electroshock-induced seizures at 30 mg/kg, po after 15 mins; assay type: functional, organism-based; set-up: dose 30 mg/kg; summary of the method: as §3
[18] = tested on: Rattus norvegicus; experiment: Neurotoxicity in pilocarpine-induced status epilepticus Sprague-Dawley albino rat model assessed as minimal motor impairment at 300 mg/kg, ip after 4 hrs by rotarod test; assay type: toxicity, organism-based; set-up: dose 300 mg/kg, route intraperitoneal; conditions: in vivo; summary of the method: as §2
[19] = tested on: Rattus norvegicus; experiment: Neurotoxicity in pilocarpine-induced status epilepticus Sprague-Dawley albino rat model assessed as minimal motor impairment at 300 mg/kg, ip after 2 hrs by rotarod test; assay type: toxicity, organism-based; set-up: dose 300 mg/kg, route intraperitoneal; conditions: in vivo; summary of the method: as §2
[20] = tested on: Mus musculus; experiment: Anticonvulsant activity in albino CF1 mouse assessed as protection against subcutaneous metrazol-induced seizures at 300 mg/kg, ip after 0.5 hrs; assay type: functional, organism-based; set-up: dose 300 mg/kg; summary of the method: as §1
[21] = tested on: Rattus norvegicus; experiment: Neurotoxicity in pilocarpine-induced status epilepticus Sprague-Dawley albino rat model assessed as minimal motor impairment at 30 mg/kg, ip after 2 hrs by rotarod test; assay type: toxicity, organism-based; set-up: dose 30 mg/kg, route intraperitoneal; conditions: in vivo; summary of the method: as §2
[22] = tested on: Mus musculus; experiment: Anticonvulsant activity in albino CF1 mouse assessed as protection against maximal electroshock-induced seizures at 30 mg/kg, ip after 4 hrs; assay type: functional, organism-based; set-up: dose 30 mg/kg; summary of the method: as §1
[23] = tested on: Mus musculus; experiment: Neurotoxicity in albino CF1 mouse assessed as minimal motor impairment at 300 mg/kg, ip after 0.5 hrs by rotarod test; assay type: toxicity, organism-based; set-up: dose 300 mg/kg, route intraperitoneal; conditions: in vivo; summary of the method: as §1
[24] = tested on: Rattus norvegicus; experiment: Neurotoxicity in pilocarpine-induced status epilepticus Sprague-Dawley albino rat model assessed as minimal motor impairment at 300 mg/kg, ip after 0.5 hrs by rotarod test; assay type: toxicity, organism-based; set-up: dose 300 mg/kg, route intraperitoneal; conditions: in vivo; summary of the method: as §2
[25] = tested on: Rattus norvegicus; experiment: Neurotoxicity in pilocarpine-induced status epilepticus Sprague-Dawley albino rat model assessed as minimal motor impairment at 100 mg/kg, ip after 0.25 hr by rotarod test; assay type: toxicity, organism-based; set-up: dose 100 mg/kg, route intraperitoneal; conditions: in vivo
[26] = tested on: Mus musculus; experiment: Anticonvulsant activity in albino CF1 mouse assessed as protection against maximal electroshock-induced seizures at 300 mg/kg, ip after 0.5 hrs; assay type: functional, organism-based; set-up: dose 300 mg/kg; summary of the method: as §1
[27] = tested on: Rattus norvegicus; experiment: Neurotoxicity in Sprague-Dawley albino rat assessed as minimal motor impairment at 30 mg/kg, po by rotarod test; assay type: toxicity, organism-based; set-up: dose 30 mg/kg, route oral; conditions: in vivo; summary of the method: as §3
[28] = tested on: Mus musculus; experiment: Neurotoxicity in albino CF1 mouse assessed as minimal motor impairment at 300 mg/kg, ip after 4 hrs by rotarod test; assay type: toxicity, organism-based; set-up: dose 300 mg/kg, route intraperitoneal; conditions: in vivo; summary of the method: as §1
[29] = tested on: Rattus norvegicus; experiment: Anticonvulsant activity in Sprague-Dawley albino rat assessed as protection against maximal electroshock-induced seizures at 30 mg/kg, po after 4 hrs; assay type: functional, organism-based; set-up: dose 30 mg/kg; summary of the method: as §3
[30] = tested on: Mus musculus; experiment: Neurotoxicity in albino CF1 mouse assessed as minimal motor impairment at 30 mg/kg, ip after 4 hrs by rotarod test; assay type: toxicity, organism-based; set-up: dose 30 mg/kg, route intraperitoneal; conditions: in vivo; summary of the method: as §1
[31] = tested on: Mus musculus; experiment: Anticonvulsant activity in albino CF1 mouse assessed as protection against maximal electroshock-induced seizures at 100 mg/kg, ip after 4 hrs; assay type: functional, organism-based; set-up: dose 100 mg/kg; summary of the method: as §1
[32] = tested on: Rattus norvegicus; experiment: Neurotoxicity in pilocarpine-induced status epilepticus Sprague-Dawley albino rat model assessed as minimal motor impairment at 100 mg/kg, ip after 4 hrs by rotarod test; assay type: toxicity, organism-based; set-up: dose 100 mg/kg, route intraperitoneal; conditions: in vivo
[33] = tested on: Rattus norvegicus; experiment: Neurotoxicity in pilocarpine-induced status epilepticus Sprague-Dawley albino rat model assessed as minimal motor impairment at 100 mg/kg, ip after 0.5 hrs by rotarod test; assay type: toxicity, organism-based; set-up: dose 100 mg/kg, route intraperitoneal; conditions: in vivo
[34] = tested on: Mus musculus; experiment: Anticonvulsant activity in albino CF1 mouse assessed as protection against maximal electroshock-induced seizures at 300 mg/kg, ip after 4 hrs; assay type: functional, organism-based; set-up: dose 300 mg/kg; summary of the method: as §1
[35] = tested on: Rattus norvegicus; experiment: Neurotoxicity in pilocarpine-induced status epilepticus Sprague-Dawley albino rat model assessed as minimal motor impairment at 100 mg/kg, ip after 2 hrs by rotarod test; assay type: toxicity, organism-based; set-up: dose 100 mg/kg, route intraperitoneal; conditions: in vivo
[36] = tested on: Mus musculus; experiment: Neurotoxicity in albino CF1 mouse assessed as minimal motor impairment at 30 mg/kg, ip after 0.5 hrs by rotarod test; assay type: toxicity, organism-based; set-up: dose 30 mg/kg, route intraperitoneal; conditions: in vivo; summary of the method: as §1
[37] = tested on: Rattus norvegicus; experiment: Neurotoxicity in pilocarpine-induced status epilepticus Sprague-Dawley albino rat model assessed as minimal motor impairment at 30 mg/kg, ip after 1 hr by rotarod test; assay type: toxicity, organism-based; set-up: dose 30 mg/kg, route intraperitoneal; conditions: in vivo; summary of the method: as §2

`CCC(C)CCOC(N)=O` (racemic) was tested, and the Activity [1] was “Non-toxic”, the Activity [2] was “Non-toxic” and the Activity [3] was “Non-toxic”. For the same molecule, the Activity [4] was “inactive”, the Activity [5] was “inactive” and the Activity [6] was “inactive”. The Activity [7] was “Non-toxic”, the Activity [8] was “inactive” and the Activity [9] was “inactive”. The Activity [10] was “inactive”, the Activity [11] was “inactive” and the Activity [12] was “inactive”. The Activity [13] was “inactive”, the Activity [14] was “Non-toxic” and the Activity [15] was “Active”. For the same molecule, the Activity [16] was “Toxic”, the Activity [17] was “inactive” and the Activity [18] was “Non-toxic”. For the same molecule, the Activity [19] was “Non-toxic”, the Activity [20] was “inactive” and the Activity [21] was “Non-toxic”. The Activity [22] was “inactive”, the Activity [23] was “Toxic” and the Activity [24] was “Toxic”. The Activity [25] was “Toxic”, the Activity [26] was “Active” and the Activity [27] was “Non-toxic”. For the same molecule, the Activity [28] was “Non-toxic”, the Activity [29] was “inactive” and the Activity [30] was “Non-toxic”. For the same molecule, the Activity [31] was “inactive”, the Activity [32] was “Non-toxic” and the Activity [33] was “Toxic”. For the same molecule, the Activity [34] was “inactive”, the Activity [35] was “Non-toxic” and the Activity [36] was “Non-toxic”. For the same molecule, the Activity [37] was “Non-toxic”.
